The list is not random: actives were taken first. Their share in the collection is about 0.6%.
PMI act hi M6P = increases human PMI activity with near-saturating mannose 6-phosphate | P34949 | coupled PMI enzyme assay, resazurin fluorescence, 20 min; stronger effect = higher value; 1 = untreated enzyme, 0 = substrate-free blank | activation factor at 20 µM | actives 0.34% (n = 190,000);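 active = activation factor of 2 or more at 20 µM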
Target sequence (P34949 whole entry, looked up): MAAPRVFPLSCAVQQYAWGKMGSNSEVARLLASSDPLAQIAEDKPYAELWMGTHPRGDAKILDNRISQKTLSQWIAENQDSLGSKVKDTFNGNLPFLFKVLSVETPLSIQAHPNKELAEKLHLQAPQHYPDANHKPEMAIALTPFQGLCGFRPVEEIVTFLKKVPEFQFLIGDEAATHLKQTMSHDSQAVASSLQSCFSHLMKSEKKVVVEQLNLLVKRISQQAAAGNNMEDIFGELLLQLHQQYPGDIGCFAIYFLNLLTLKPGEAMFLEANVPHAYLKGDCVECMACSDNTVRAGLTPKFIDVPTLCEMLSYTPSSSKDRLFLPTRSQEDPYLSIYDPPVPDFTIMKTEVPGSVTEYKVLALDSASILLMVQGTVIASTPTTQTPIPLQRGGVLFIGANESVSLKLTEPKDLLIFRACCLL
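Test system: human phosphomannose isomerase with PGI, G6PDH, diaphorase coupling enzymes; amount: 15 ng/mL PMI; incubation: enzyme reaction with compound 20 min at room temperature; technique: resorufin fluorescence (Ex 544/Em 590 nm) from resazurin via diaphorase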
TNAP act hi DEA = increases human TNAP activity under high phosphate acceptor concentration; 200,000 tested, under 10 active; purified TNAP, CDP-star luminescence, 1 M DEA, 30 min; stronger effect = higher value; 0 = EDTA background, 1 = DMSO-only activity; activation factor at 20 µM; P05186; AID 1136;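 active = activation factor at least 2 at 20 µM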
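Measured by: Luminescent substrate turnover signal | Test system: Human TNAP | Input: TNAP 1/800 final | Dosing: 20 µM single point | Schedule: 30 min, room temperature | Controls: EDTA wells as negative control, DMSO wells as positive control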
TNAP inh noacc = blocks human TNAP activity with no phosphate acceptor present. actives 0.26% (n = 200,000). inhibition, % at 20 µM. P05186. AID 1012. purified TNAP, CDP-star luminescence, 30 min;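 active = tissue-nonspecific alkaline phosphatase inhibition above about 50% at 20 µM in the single-dose screen, limit read from the data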;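 note: 0% = DMSO negative control and 100% = EDTA positive control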
PMI act = activators of human phosphomannose isomerase. activation factor at 20 µM. P34949. actives 0.005% (n = 190,000). purified human PMI, coupled resazurin fluorescence, 20 min; stronger effect = higher value; 1 = vehicle control, 0 substrate-free wells;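 active = activation factor of 2 or more at 20 µM, relative to plate controls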
TNAP inh hi DEA = blocks human TNAP under high phosphate acceptor concentration. actives 0.03% (n = 200,000). P05186. purified TNAP, CDP-star luminescence, 1 M DEA. inhibition, % at 20 µM. AID 1135;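 active = over 50% inhibition of tissue-nonspecific alkaline phosphatase at 20 µM in the single-dose screen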;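 note: plate controls were DMSO wells for no effect and EDTA-quenched wells as full inhibition for full effect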
* = called active by the depositor.

SMILES	PMI act hi M6P	TNAP act hi DEA	TNAP inh noacc	PMI act	TNAP inh hi DEA
O=S(=O)(Nc1ccc(N2CCOCC2)cc1)c1ccc(F)cc1F	0.8	1	-12.4	1.1	-3.4
CCCN1CCC(=NNC(=O)c2ccc(Br)o2)CC1	1	1	11.5	1.1	-4.4
O=C(O)Cc1ccc(C(=O)c2ccccc2)s1	1.2	1.1	-11.7	1.1	-6.1
COc1ccccc1C1CC(c2ccccc2)=NN1C(=S)Nc1ccccc1 (stereo unspecified)	1	1	-3.2	1	-1.2
CC(=O)c1c(N2CCN(Cc3ccccc3)CC2)nc(=S)n(-c2ccccc2)c1C	2.1*	1	-9.7	1.6	-2.5
COC(=O)C1CSC(c2ccc(Cl)cc2)N1C(=O)c1ccccc1 (stereo unspecified)	0.8	1	-4.9	0.8	-4.8
COc1cc2[nH]c(=S)nc(NC3CCCC3)c2cc1OC	2.5*	1	-8.9	1.8	-4.2
COc1ccccc1N1CCN(CCCC(=O)c2ccc(F)cc2)CC1	1	1.1	-14.5	1	-7.9
CCc1cccc2c(C(=O)C(F)(F)F)cn(CC(=O)N3CCOCC3)c12	0.9	1	-7.6	0.9	-2.3
Cc1nn(-c2ccccc2)c(C)c1/C=N/NC(=O)c1ccccc1NS(=O)(=O)c1cccs1	1.1	1	-3.4	1	-2.0
C/C(=N\NC(=O)c1ccc(Cl)cc1)c1ccc(Br)s1	1.1	1	3.7	1.1	-3.6
Cc1[nH]nc(-c2ccc(O)c(C)c2O)c1Oc1ccccc1	1.1	1.1	71.7*	1.1	-8.5
C=C1c2ccccc2NC(=O)N1c1ccc(C)cc1	2.1*	1	-16.5	1.7	-3.3
C/C(=N\Nc1ccc(C(=O)O)cc1)c1ccc(-n2ccnc2)cc1	2*	1	-8.9	1.6	-3.8
C/C(=N\Nc1cccc2cccnc12)c1ccc(C)cc1	2.1*	1	-23.4	1.6	-1.3
CN(C)c1ccc(C(=S)N2CCOCC2)cc1Br	2.6*	1	-9.2	1.9	-3.5
Fc1cccc(C2NN=C(c3ccccc3)S2)c1 (stereo unspecified)	1.6	1	-15.7	1.3	2.3
Cc1nn(-c2ccccc2)c(C)c1/C=N/NC(=O)c1cc(C23CC4CC(CC(C4)C2)C3)[nH]n1	0.9	1.1	73.4*	0.9	-7.8
CCOC(=O)Cc1cc(=O)n(-c2nc3ccccc3s2)[nH]1	2.4*	1	-9.4	1.7	2.0
O=C(Cc1ccccc1)NC(NNc1ccccc1)(C(F)(F)F)C(F)(F)F	2.5*	1	0.6	1.7	-1.0
CCC(C)N1CNc2c(c(=O)[nH]c(=S)n2-c2cccc(C)c2)C1 (stereo unspecified)	0.9	1	-1.2	0.9	-2.1
O=C(C1=C[C@@H]2[C@H]3C(=O)N(c4ccccc4Cl)C(=O)[C@H]3[C@@H](C(=O)c3ccc(Cl)cc3)N2C=C1)c1ccccc1	1.1	1	5.8	1.3	-1.4
Cc1cc(C(=O)Nc2nc(-c3ccccn3)cs2)ccc1[N+](=O)[O-]	2.4*	1	-12.1	1.8	-4.2
Oc1ccc(/C(Cc2ccccn2)=N\Nc2ccccc2)c(O)c1	2.5*	1	-5.7	1.6	-1.4
CCC(C)n1c(OC)nc2c1c(=O)n(C)c(=O)n2C (stereo unspecified)	1.1	1.1	-11.7	1	-6.7
SMILES	PMI act hi M6P	TNAP act hi DEA	TNAP inh noacc	PMI act	TNAP inh hi DEA
O=C(NNc1ccccc1)C(CCO)C(=O)NNc1ccccc1	2.4*	1.1	-8.0	1.8	-5.2
COc1ccc(-c2[nH]ncc2C=O)cc1OC	0.9	1	4.2	0.9	-3.9
C=CCNC(=S)NNC(=O)c1cc(O)ccc1O	0.8	1	67.8*	0.8	2.5
CCCCOc1ccc(-c2nc(SCC(N)=O)n[nH]2)cc1	1	1	16.1	1	-3.1
CN(C)CCCN1C(=O)C2CCc3[nH]c4ccccc4c3C2C1=O (stereo unspecified)	0.8	1	-2.4	0.9	-4.1
Cc1ccc(-n2ncc3c(NNC(=O)c4cccs4)ncnc32)cc1	1.1	1	-14.4	1	-0.4
O=C(NC(=S)Nc1nc(-c2ccc(Br)cc2)cs1)c1cccnc1	2.5*	1	2.5	1.5	1.4
Cc1ccc(C2=NNC(c3cccc(F)c3)S2)cc1 (stereo unspecified)	2.1*	1	-5.1	1.7	3.0
O=C1C2C3C=CC(C3)C2C(=O)N1c1n[nH]c(-c2cccnc2)n1 (stereo unspecified)	0.9	1	59.1*	0.8	-2.1
COc1ccc(OC)c(/C(C)=N/Nc2ccc(C(=O)O)cc2)c1	1.7	1	-2.7	1.5	-0.7
O=C(/C(=N/N=C/c1ccc(O)c(O)c1)c1ccccc1)c1ccccc1	0.8	0.7	50.8*	0.7	25.8
O=C(O)CC1SC(=Nc2ccc(O)cc2)NC1=O (stereo unspecified)	1.1	1.1	53.8*	1.1	-6.0
CC1Nc2nc(N(C)C)[nH]c(=O)c2NC1C (stereo unspecified)	2.7*	1	-6.9	1.8	-1.8
CC[n+]1c(/C=C/c2c[nH]c3ccccc23)ccc2cc(C)ccc21	0.6	0.4	59.5*	0.4	60.7*
Cc1n[nH]c(C)c1S(=O)(=O)N1CCN(c2ccccn2)CC1	1	1	58.9*	1	-3.8
C=CCSc1ncc(-c2ccccc2)cn1	1	1	-5.1	1	-0.8
O=C1C2C3C=CC(C3)C2C(=O)N1c1n[nH]c(-c2ccccc2)n1 (stereo unspecified)	1	1	95.8*	1	-2.5
CC(=O)c1cn(Cc2ccccc2)c(=O)[nH]c1=O	1.1	1	-12.7	1.1	-0.8
COC(=O)c1cc(-c2ccc(Cl)cc2Cl)n[nH]1	0.9	1	81.4*	0.9	2.5
O=C1C2CC=CCC2C(=O)N1c1n[nH]c(CCc2ccccc2)n1 (stereo unspecified)	0.9	1	78.9*	0.9	2.1
CCn1c(-c2ccc(C)cc2)n[nH]c1=S	1.1	1	51.8*	1	2.7
Cc1cccn2c(=O)c3cc(C#N)c(=NC(=O)c4ccncc4)n(CCCOC(C)C)c3nc12	2*	1	14.7	1.7	0.5
COc1cc(C(c2c(C)[nH][nH]c2=O)c2c(C)[nH][nH]c2=O)cc(OC)c1OC	0.6	1	-7.3	0.8	-1.3
CN(Cc1cn(C)nc1-c1ccc(Oc2ccccc2)cc1)Cc1cnc2ccccn12	0.9	0.7	47.1	0.8	26.0
O=C(CSc1nc(-c2ccco2)cc(C(F)(F)F)n1)NCCN1CCOCC1	0.9	1.1	-8.8	0.9	-5.9
CCn1ccnc1CN(C)Cc1cn[nH]c1-c1ccc(F)cc1F	1	1	85.4*	1	-2.7
CSC1=C(C#N)C(c2sccc2C)CC(=O)N1 (stereo unspecified)	0.8	1	-9.4	1	-3.5
CC(C)C(=O)NNC(=O)CSc1nnnn1C(C)C	0.9	1.1	-13.2	1	-6.1
